High-throughput results deposited in PubChem BioAssay by several laboratories.
697 NFkB inh – lowers PMA/ionomycin-induced NF-kB signal in 697 B cells. 697 B-cell NF-kB luciferase reporter, 16 h. inhibition, % at 4 µM. 0.33% of 330,000 active. AID 435022; in the data active = inhibition above about 35%
TAG inh – inhibitors of triacylglycerol accumulation | H9c2 cells, Nile Red lipid (TAG) fluorescence; cells loaded with 200 µM oleic acid | 0.66% of 230,000 active | AID 651582 | inhibition, % at 12.5 µM;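 active = pattern-corrected inhibition of lipid staining of at least 50% with the nuclear-stain viability signal not falling by more than 50%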;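 also: 0% = DMSO wells and 100% = triacsin C control wells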
Hep lipid drop – modulators of hepatic lipid droplet formation; AML12 mouse hepatocytes, oleate lipid droplets, BODIPY imaging; inhibition, % at 6.5 µM; 0.4% of 240,000 active; AID 1656;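 active = lipid droplet intensity inhibited by at least 50%, with more than 500 cells counted; inconclusive = wells with under 300 cells, treated as cytotoxic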
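Material: mouse AML12 hepatocyte cell line, fixed after treatment; Timing: compound with oleate, overnight; Technique: high-content imaging of BODIPY-stained droplets and DAPI nuclei; Probe or stimulus: oleate, 100 µM final; Dosing: compound at 6.5 µM only.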
Jurkat NFkB inh – inhibitors of the PMA/ionomycin-induced NF-kB reporter in Jurkat cells; PMA/ionomycin-induced NF-kB luciferase reporter, luminescence; inhibition, % at 4 µM; 0.53% of 330,000 active; AID 435003; in the data active = inhibition above about 50%
APP 5UTR inh – APP translation inhibition | 0.82% of 190,000 active | AID 1285 | SH-SY5Y APP 5'UTR-luciferase reporter, luminescence | inhibition, % at 2 µM;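 active = inhibition above a set limit, derived from the sample mean plus 3 SD, cut at about 45% in these data; inconclusive = one replicate passes the limit while the other fails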
aSyn UTR inh – 5' untranslated region of α-synuclein, MLPCN primary screen | 0.82% of 300,000 active | alpha-synuclein 5'UTR reporter, inhibitor activity | AID 1813 | inhibition, % (tested at 7.5 µM); in the data active = inhibition above about 60%; inconclusive = no clear call, values can overlap the other calls;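 also: H4 neuroglioblastoma cells stably carrying SNCA 5'UTR luciferase fusion; 0% = DMSO wells and 100% = positive control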
697 NFkB conf – inhibitors of the PMA/ionomycin-induced NF-kB reporter in 697 B cells, retest | inhibition, % at 4 µM | shares compounds with 697 NFkB inh | 35% of 2,000 active | 697 B-cell NF-kB luciferase, 16 h; in the data active = inhibition mostly above about 28%, no sharp cut-off; inactive = mostly below about 22%
Numbers without * were called inactive; i = inactive; ? = inconclusive; . = no result shown. An excerpt weighted towards active compounds, which were near 1.9% of everything screened.

SMILES	697 NFkB inh	TAG inh	Hep lipid drop	Jurkat NFkB inh	APP 5UTR inh	aSyn UTR inh	697 NFkB conf
Cc1ccccc1-c1nnc(SCC(=O)Nc2cccc(C)c2C)o1	37.4*	.	.	-32.7	-12.4	-34.0	13.8
COc1cc2c(cc1OC)-c1cc(N3CCc4ccccc43)nc(=O)n1CC2	35.1*	3.4	0.2	-10.7	.	-13.3	19.1
CCOc1ccccc1C1c2[nH]c3ccccc3c2C[C@H]2C(=O)N(C3CC3)CC(=O)N12 (stereo partly specified)	12.8	.	4.1	-21.6	.	22.6	.
O=C(COC(=O)c1ccccc1)Nc1ncc([N+](=O)[O-])s1	-26.5	-7.1	.	-6.2	.	.	.
COC(=O)C1C(=O)c2c([nH]c(C(=O)OCCOC(C)C)c2C)CC1C (stereo unspecified)	-27.0	.	-2.1	-19.9	2.6	-59.1	.
Cc1cc(Cl)c(S(=O)(=O)N2CCSCC2)cc1OCC(=O)NC1CCCCC1	-12.1	-22.2	5.9	36.7	20.3	3.4	.
C=C(C)[C@@H]1CCC2(C(=O)O)CC[C@]3(C)[C@H](CC[C@@H]4[C@@]5(C)CCC(=O)C(C)(C)[C@@H]5CC[C@]43C)[C@@H]12 (stereo partly specified)	79.8*	10.8	8.2	2.7	-18.4	2.1	60.5*
O=C(CCCN1C(=O)S/C(=C\C=C\c2ccccc2)C1=O)Nc1ccc(C(=O)O)cc1	48.2*	.	4.0	-8.5	.	12.7	53.2*
O=C(COc1ccc2ccccc2c1Br)N1CCCCC1	-54.3	-13.9	-18.4	-45.0	.	-61.4	.
O=C(Nc1cccc(S(=O)(=O)Nc2ccc(Cl)cc2)c1)c1ccc(Cl)nc1	56.9*	-16.2	-5.6	41.3	1.6	-19.4	53.3*
COc1cc(-c2cc(-c3nnco3)c3ccccc3n2)cc(OC)c1OC	41.0*	4.7	-2.8	0.0	11.8	-10.5	9.1
Cn1c(=O)cc(Nc2ccccc2)c2c(=O)n(-c3ccccc3)c(=O)n(-c3ccccc3)c21	42.8*	8.6	-28.6	-7.1	.	-7.9	32.3*
CCOc1[nH]n(-c2ccc(Cl)cc2)c(=O)c1C=NCc1cccnc1	-6.5	.	0.3	-6.6	-32.0	5.9	.
COC(=O)c1cc(NC(=O)Nc2cc(OC)ccc2OC)cc(C(=O)OC)c1	39.1*	.	.	7.4	6.2	12.0	33.7*
Cc1nc(Nc2ccc(C(=O)O)cc2)sc1-c1ccccc1	-284.4	9.9	1.4	-35.7	-159.5	-0.7	-401.2
COc1ccc(-c2ccc(F)cc2)cc1[C@H]1[C@H]2C=CC[C@@H](C)[C@@H]2C(=O)N1Cc1ccccc1	39.9*	0.7	31.9	-0.1	.	10.6	46.0*
O=C(Nc1ccccc1)Nc1ncc([N+](=O)[O-])s1	-260.3	-15.8	-42.8	-79.6	-120.0	-48.5	-351.3
CC(=O)N1CCc2c(sc(NC(=O)C3CC3)c2-c2nc3ccccc3s2)C1	-14.6	16.6	35.8	-18.6	19.8	-27.0	.
CC1Sc2ccc(C(=O)NCc3cccc(C(F)(F)F)c3)cc2NC1=O (stereo unspecified)	23.3	-5.3	.	3.2	.	.	.
CCS(=O)(=O)N1CCC2(CC1)OCCN2S(=O)(=O)c1ccccc1	.	6.2	.	.	.	.	.
CCCN1CCN(CCCNC(=O)c2ccc3nc(N4CCC(C)CC4)sc3c2)CC1	-67.9	19.5	0.5	-34.4	.	-168.6	.
CCOC(=O)c1ccc(NC(=O)C(=O)NCC2CCCO2)cc1 (stereo unspecified)	-25.6	4.4	.	-9.3	-31.7	0.0	.
CC(C)(C)c1ccc(C(=O)NC(=S)Nc2ccc(N3CCOCC3)cc2)cc1	-334.3	.	13.5	-59.3	4.5	-23.8	12.6
CCc1ccc(/C=C2\SC(=S)N(CCC(=O)NC3=NCCS3)C2=O)cc1	71.1*	.	-1.9	22.9	52.6*	89.5*	38.1*
C/C(=C\CNc1ncnc2nc[nH]c12)CO	22.7	.	.	17.9	.	-10.1	.
SMILES	697 NFkB inh	TAG inh	Hep lipid drop	Jurkat NFkB inh	APP 5UTR inh	aSyn UTR inh	697 NFkB conf
CCc1ccc(N2CC(C(=O)OCC(=O)N(CC)c3c(N)n(Cc4ccccc4)c(=O)[nH]c3=O)CC2=O)cc1 (stereo unspecified)	.	-4.0	.	.	.	.	.
O=C(CSc1nnc2n(C3CCCC3)c(=O)c3ccccc3n12)N1CCCCCC1	26.4	.	-1.1	-0.8	-15.9	-7.5	.
COc1ccc(C(=O)Nc2cccc(NC(=O)c3ccc(OC)c(OC)c3)n2)cc1OC	38.5*	15.6	27.7	40.5	.	-17.4	46.5*
O=C(Nc1nc2ccccc2s1)c1cnccn1	-212.9	.	1.2	-51.1	-55.5	-39.5	.
c1ccc(CCNc2ncnc3ccccc23)cc1	49.1*	-30.2	-8.0	37.3	-88.7	-117.0	29.0*
COc1cc2c(C(=O)N3CCN(c4cccc(Cl)c4)CC3)cn(C)c(=O)c2cc1OC	-31.5	21.8	-0.7	36.5	-9.0	-3.6	.
CCCN1C(=O)c2ccc(C(=O)Nc3ccc4c(c3)OCO4)cc2C1=O	36.0*	4.4	2.3	4.3	.	-41.0	-2.3
CCCNC(=O)c1cc(C2CCCN(S(=O)(=O)c3cccs3)C2)on1 (stereo unspecified)	.	-39.5	.	.	.	.	.
Cc1cccc(OCc2nnc(SCc3cc(=O)n4cc(Br)ccc4n3)o2)c1	1.5	8.7	.	3.0	.	2.5	.
CN(C)c1ccc(/C=C(\C#N)c2ccccn2)cc1	-345.2	-14.4	0.4	-48.1	-95.0	101.5*	-389.4
O=C(Nc1cc(C(=O)N2CCCC2)ccc1N1CCCC1)c1ccccc1F	43.8*	.	-0.1	11.2	2.5	4.7	-5.0
CCN(CC)S(=O)(=O)c1ccc(SCC(=O)c2c(N)n(C3CC3)c(=O)[nH]c2=O)nc1	.	1.2	.	.	.	.	.
Cc1ccc(NC(=O)c2ccc3c(c2)OCCO3)cc1C	-263.6	.	14.1	-83.7	.	74.2*	-367.5
Cc1onc(-c2c(F)cccc2Cl)c1C(=O)OCC(=O)Nc1cccc(S(=O)(=O)N(C)C)c1	.	-1.7	.	.	.	.	.
Cc1ccc(S(=O)(=O)c2cc3c(=O)n4ccccc4nc3n(Cc3ccco3)c2=N)cc1C	40.5*	.	.	21.5	-3.3	27.1	0.0
O=c1c(C=NCCCO)c(-c2ccccc2)[nH]n1-c1nc2ccccc2s1	37.0*	10.2	19.9	28.2	27.5	?	41.4*
Cc1cccc(NC(=O)c2cc(-c3cc(C)ccc3O)n[nH]2)c1	-119.8	.	15.7	-81.8	.	-226.9	.
Cc1[nH]c(=O)[nH]c(=O)c1NC(=O)c1ccccc1[N+](=O)[O-]	.	-20.8	.	.	.	.	.
COc1cccc(C2C(C#N)=C(N)OC(C(C)(C)C)=C2C#N)c1 (stereo unspecified)	35.6*	0.6	.	7.2	-2.4	-114.6	4.5
CC(C)Cn1c([N+](=O)[O-])nc2c1c(=O)[nH]c(=O)n2C	36.5*	9.9	1.9	16.9	.	-19.9	30.0*
O=C(CCCN1C(=O)S/C(=C\c2ccccc2)C1=O)NNC(=O)c1ccccc1O	67.4*	-14.4	-6.5	-2.1	63.1*	83.4*	50.0*
COc1cccc(C2/C(=C(/O)c3ccc4c(c3)CC(C)O4)C(=O)C(=O)N2CC2CCCO2)c1 (stereo unspecified)	16.4	3.5	15.7	8.1	.	.	.
COc1cc2c(cc1OC)-c1cc(Nc3ccccc3Br)nc(=O)n1CC2	35.2*	.	-5.6	2.9	.	58.5	10.1
COc1ccccc1/C=C1\SC(=S)N(CCC(=O)NC2=NCCS2)C1=O	35.4*	-2.0	3.1	0.5	-1.0	34.5	48.0*
CCCC(=Nc1ccccc1OC)C1=C(O)CC(c2ccccc2)CC1=O (stereo unspecified)	7.1	.	6.0	14.1	3.1	17.9	.
